# Screening data (PubChem BioAssay)
# Most compounds without a hit are left out; they make up all but 4.9% or so of the library.
# STAT1 blocker = inhibitors of IFN-gamma induced STAT1 signaling; inhibition, % at 5.5 µM; AID 920; 0.35% of 200,000 active; NIH 3T3 STAT1-luciferase reporter, luminescence;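 active = inhibition above a set limit, the mean inhibition across all tested compounds plus 3 SD, cut at about 34% in these data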;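 also: 0% = IFN-gamma with DMSO and 100% = IFN-gamma with 300 µM nifuroxazide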
# STAT3 inh = reduces IL-6 driven STAT3 reporter signal | U3A cells, IL-6 STAT3-luciferase reporter, luminescence; host cell line lacks STAT1 | inhibition, % at 5.5 µM | 0.89% of 190,000 active;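 active = inhibition above the mean inhibition across all screened compounds plus 3 SD, cut at about 44% in these data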;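 also: 0% = DMSO only wells and 100% = 100 µM nifuroxazide control wells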
# APP 5'UTR act = activates APP 5'UTR luciferase reporter | SH-SY5Y APP 5'UTR luciferase reporter, luminescence; zero percent = DMSO vehicle wells | activation, % at 2 µM | 1% of 190,000 active;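 active = activation above a set limit, based on mean plus 3 SD of controls, cut at about 140% in these data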
# STAT3 activator = STAT3 signaling activation | 0.91% of 190,000 active | U3A cells, IL-6 STAT3-luciferase reporter, luminescence; 100% = signal with IL-6 EC80 alone | activation (% of control), % at 5.6 µM | AID 871;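 active = activation above the screen-wide mean of compound activation plus 3 SD, cut at about 130% in these data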;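 also: 0% = background luminescence of wells with medium and substrate only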
#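 Material: STAT3-luciferase reporter U3A cells. Controls: IL-6-treated wells, 100% activation. Read-out: % activation versus median of IL-6-stimulated wells. Probe or stimulus: IL-6 stimulus at 33 ng/mL final. Timing: compound 1 h, then IL-6 6 h at 37 °C. Signal: reporter luminescence signal.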
# STAT1 activator = activators of IFN-gamma induced STAT1 signaling | NIH 3T3 STAT1-luciferase reporter, luminescence; 100% = IFN-gamma alone, no compound | AID 932 | activation (% of control), % at 5.5 µM | 2.6% of 200,000 active;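 active = activation above the screen-wide mean activation plus 3 SD, cut at about 130% in these data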;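 also: raw ratio to IFN-gamma control signal so 100% means no change and 0% no light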
# NF-kB expr up = raises NF-kB expression in human neuronal cells. fold change at 12.5 µM. NF-kB reporter expression; hits give high values. 1.6% of 190,000 active. AID 1239; in the data active = fold change above about 3.3
# STAT1 act conf = confirmation of STAT1 signaling activators; 97% of 1,200 active; activation (% of control), % at 5.7 µM; NIH 3T3 STAT1-luciferase reporter, IFN-gamma potentiation, luminescence; 100% = IFN-gamma EC80 alone, no compound; shares compounds with STAT1 activator;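 active = activation above a set limit carried over from the earlier primary STAT1 screen, cut at about 140% in these data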;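 also: simple ratio to median IFN-gamma plus DMSO wells so 0% means no light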
# NFkB act = NF-kappaB activation in STAT1 activator counter-screen; shares compounds with STAT1 activator; HEK293T NF-kB luciferase reporter, TNF-alpha stimulated, luminescence; 100% = TNF-alpha with vehicle only; activation (% of control), % at 5.7 µM; 43% of 1,200 active;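 active = activation above the mean of solvent-only control wells plus 3 SD, set per campaign, cut at about 130% in these data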;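 also: TNF-alpha given at a submaximal dose yielding about 80% of full reporter signal; values are well signal over median control so 100% means no change and 0% no light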
# STAT3 act 2 = activates human STAT3, counter-screen to STAT1 activators | shares compounds with STAT1 activator | U3A cells STAT3-luciferase reporter, IL-6, luminescence; cells lack STAT1; 100 = IL-6 alone, no compound effect | activation (% of control), % at 5.7 µM | 46% of 1,200 active;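 active = activation above the solvent-only control well mean plus 3 SD, set per plate batch, cut at about 110% in these data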;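 also: 0% = no luminescence and 100% = median IL-6 plus DMSO wells; higher means more STAT3 reporter activation so hits are non-selective activators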
# The depositor's hits bear a star; / = no result shown.
SMILES,STAT1 blocker,STAT3 inh,APP 5'UTR act,STAT3 activator,STAT1 activator,NF-kB expr up,STAT1 act conf,NFkB act,STAT3 act 2
CSc1nc(-c2ccccc2)nc(SC)c1C(C)=O,-1.7,16.9,-17.0,87.0,100.9,1.24,/,/,/
CN(CC1CCCO1)S(=O)(=O)c1ccc(C(=O)Nc2nc(-c3ccccn3)cs2)cc1 (centres undefined),7.7,42.8,-74.0,68.9,93.0,1.23,/,/,/
C/C(=N\NC(=O)CN1CCN(Cc2ccc(C)cc2)CC1)c1ccncc1,1.5,-2.9,-11.9,101.1,98.7,0.85,/,/,/
Brc1ccc(-c2csc(N3CCOCC3)n2)cc1,-58.1,21.0,107.1,88.2,150.8*,3.36*,190.2*,137.2*,100.7
Cc1ccccc1C(=O)Nc1ccc(C(=O)N/N=C/c2ccncc2)cc1,2.0,11.8,-1.9,98.7,96.6,0.7,/,/,/
CC(=O)Nc1cccc(-c2csc(Nc3ccc(Cl)cn3)n2)c1,-108.4,5.0,182.2*,95.8,201.6*,6.51*,248.7*,161.2*,101.8
c1ccc(CSc2ccc(-c3cccs3)nn2)cc1,-72.5,11.4,123.9,92.3,164.8*,4.76*,184.5*,134.3*,98.9
CC(=O)c1cnc(SCc2ccc(Cl)cc2)nc1C,-115.0,9.3,10.3,97.3,202.0*,4.71*,172.4*,111.1,101.0
C=CCn1c(SCC(=O)NC2CCCCC2)nc2ccccc2c1=O,-0.7,3.8,3.0,103.5,99.4,1.3,/,/,/
Clc1ccccc1Cc1noc(CN2CCCCC2c2ccccn2)n1 (centres undefined),2.4,2.6,3.9,102.9,97.6,1.32,/,/,/
Cc1cc(C)n2nc(/C(C#N)=C/c3ccccn3)c(C#N)c2n1,2.9,17.1,-17.9,92.0,97.4,1.61,/,/,/
CC(=O)NC12CC3CC(C1)CC(C(=O)OCC(=O)Nc1ncc(Cl)c(C)c1Cl)(C3)C2,-10.4,6.0,8.9,98.6,107.9,1.13,/,/,/
CNc1oc(/C=C/c2ccccc2)nc1C#N,-60.0,-8.2,112.4,103.0,154.5*,5.3*,166.9*,136.2*,103.5
O=[N+]([O-])c1ccccc1-c1nc(-c2ccc(Br)o2)no1,-79.3,-7.0,159.8*,106.3,170.5*,0.99,199.6*,132.3,137.1*
CCC(C)NC(=O)c1cc(-c2ccc(OC)cc2)on1 (centres undefined),-55.1,14.2,23.1,89.0,156.9*,3.35*,178.8*,131.1,106.9
Cc1ccccc1-c1nnc(Cc2ccccc2)o1,-60.7,6.5,71.4,97.7,153.6*,2.46,175.4*,135.3*,108.4
Cc1cc(/C=N/NC(=O)c2nn(C)cc2Cl)c(C)n1-c1cccc(Br)c1,-64.7,-6.2,3.8,108.9,158.8*,1.48,112.8,107.7,90.9
COc1ccc(N2CC(C(=O)OC(C)C(=O)c3ccccc3)CC2=O)cc1 (centres undefined),-3.3,-5.5,9.4,105.9,102.0,1.05,/,/,/
COC(=O)c1sccc1NC(=O)c1ccc(OC)cc1OC,23.1,22.8,27.8,83.3,79.5,1,/,/,/
O=C(Nc1nc(-c2cccs2)cs1)c1ccco1,-61.9,2.1,195.7*,98.8,158.8*,3.61*,172.9*,134.1*,102.7
CCOc1ccc2nc(N3CCCCCC3)sc2c1,-98.0,29.4,194.2*,76.0,191.1*,7.16*,246.3*,144.3*,105.6
COc1cccc(CNc2ncc(Br)cc2Br)c1O,4.5,3.0,44.1,102.3,95.9,1.99,/,/,/
CCOC(=O)c1sc(Nc2ccccc2)nc1C,-31.7,-11.0,68.2,110.3,119.7,2.39,/,/,/
CN(CCc1ccccn1)C(=S)NC(=O)c1ccco1,0.5,0.2,2.0,104.0,99.4,1.15,/,/,/
COc1ccc(CC(=O)NNC(=S)Nc2ccccc2)cc1Cl,-7.5,1.1,-0.6,103.1,103.7,1.12,/,/,/
SMILES,STAT1 blocker,STAT3 inh,APP 5'UTR act,STAT3 activator,STAT1 activator,NF-kB expr up,STAT1 act conf,NFkB act,STAT3 act 2
COC(=O)c1ccc(-c2ccc(Cl)cc2)nc1C,-96.7,10.2,179.0*,94.9,185.5*,5.94*,240.8*,135.7*,111.0*
Cc1ccc(/C(N)=N/OC(=O)c2ccc(F)cc2)cc1,-65.4,14.2,46.1,95.1,153.3*,7.94*,173.4*,135.1*,105.6
O=[N+]([O-])c1ccccc1OCCCn1cnc2ccccc21,-79.0,-0.3,130.4,104.4,168.6*,4.13*,188.4*,131.7,105.7
CCc1ccc(NC(=O)c2ccc3ncsc3c2)cc1,-69.6,-10.7,151.5*,109.5,162.1*,6.4*,203.1*,138.0*,104.7
Cc1ccc(C)c(C(=O)Nc2cc(C)nn2-c2nc(C)cc(C)n2)c1,-8.2,-3.7,-9.6,109.3,106.2,1.01,/,/,/
CN(C)c1ccc(C(=O)/C=C/c2ccco2)cc1,-75.8,32.1,203.5*,74.0,168.4*,5.56*,177.9*,120.1,122.3*
COc1ccc2nc(SCC(C)=O)c(C#N)cc2c1,-101.0,0.8,137.9*,101.6,190.2*,5.76*,311.8*,139.0*,92.8
NC(=O)c1ccc(C(F)(F)F)cn1,-7.2,2.7,1.8,101.7,103.5,1.15,/,/,/
Cc1occc1-c1nnc(SCCNCCO)o1,-0.7,-2.3,2.1,107.2,100.3,1.1,/,/,/
O=C(O)c1ccc(/C=N/Nc2ccc(C(F)(F)F)cn2)cc1,-59.2,4.9,138.4*,102.4,154.8*,3.93*,210.1*,129.1,124.3*
CCOc1ccc2nc3sc(C(=O)N4CCN(C)CC4)c(N)c3cc2c1,-11.5,17.7,-7.6,92.2,110.5,0.87,/,/,/
COc1ccc(C(=O)c2oc3ccc(OC)cc3c2N)cc1,-58.9,1.1,189.7*,98.4,151.0*,5.88*,138.7*,147.8*,111.0*
Cc1cc2cc(CCNC(=O)c3cccs3)c(=O)[nH]c2cc1C,-56.5,-3.2,97.9,102.7,151.4*,2.04,175.8*,131.1,96.5
Cc1nc(-c2ccc(NC(=O)c3ccccc3C)cc2)cs1,-67.8,17.1,119.9,88.7,159.4*,5.06*,178.5*,125.2,93.7
